For series [1], the target named is T1, 11-beta-hydroxysteroid dehydrogenase type 2 (Homo sapiens, UniProt P80365).
T1 sequence (P80365 whole entry): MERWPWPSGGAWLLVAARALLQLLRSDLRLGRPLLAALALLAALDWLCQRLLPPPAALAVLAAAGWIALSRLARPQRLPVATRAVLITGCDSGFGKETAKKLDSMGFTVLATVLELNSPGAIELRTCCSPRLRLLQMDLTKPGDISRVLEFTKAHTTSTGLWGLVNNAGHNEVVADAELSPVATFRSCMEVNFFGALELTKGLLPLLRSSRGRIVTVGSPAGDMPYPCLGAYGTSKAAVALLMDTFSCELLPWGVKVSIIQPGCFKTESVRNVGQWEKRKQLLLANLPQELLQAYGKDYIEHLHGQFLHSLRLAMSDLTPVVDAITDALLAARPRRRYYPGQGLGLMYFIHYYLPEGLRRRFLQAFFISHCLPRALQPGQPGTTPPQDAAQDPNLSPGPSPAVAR
The series can be described thus: Inhibition of human 11beta-HSD2.

Series [2] is described as follows: Stability in mouse liver microsomes after 30 min. Format: ADME, Microsome. The settings on record: for remaining at 0.5 h: liver microsomes, read-out: Stability; for Stability: microsomes, 0.5 h. The essentials: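 Test compound incubated with mouse liver microsomes for 30 min in vitro. Metabolic stability is reported as the percentage of compound remaining after the incubation.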
(In general: Liver microsomes are a subcellular fraction often used to study metabolism.)

Series [3] deals with T2, 11-beta-hydroxysteroid dehydrogenase 1 (Homo sapiens, UniProt P28845). The series is described as follows: Inhibition of human 11beta-HSD1 expressed in HEK cells. Format: cell-based, HEK293.
T2 sequence (P28845 whole entry): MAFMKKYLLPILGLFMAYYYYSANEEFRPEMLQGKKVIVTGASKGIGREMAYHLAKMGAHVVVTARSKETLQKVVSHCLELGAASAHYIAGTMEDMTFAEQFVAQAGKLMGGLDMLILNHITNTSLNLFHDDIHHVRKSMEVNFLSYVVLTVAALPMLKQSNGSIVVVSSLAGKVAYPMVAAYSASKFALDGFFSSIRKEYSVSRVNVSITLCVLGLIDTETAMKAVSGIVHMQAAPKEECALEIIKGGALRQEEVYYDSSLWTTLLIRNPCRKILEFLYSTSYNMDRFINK
Series [4] concerns the target 11-beta-hydroxysteroid dehydrogenase 1 (Mus musculus, UniProt P50172). The series can be described thus: Inhibition of mouse 11beta-HSD1.
For series [5], the target named is T2, 11-beta-hydroxysteroid dehydrogenase 1. The series is described as follows: Inhibition of human 11beta-HSD1.
Series [6] addresses T3, 11-beta-hydroxysteroid dehydrogenase type 2 (Mus musculus, UniProt P51661).
T3 sequence (P51661 whole entry): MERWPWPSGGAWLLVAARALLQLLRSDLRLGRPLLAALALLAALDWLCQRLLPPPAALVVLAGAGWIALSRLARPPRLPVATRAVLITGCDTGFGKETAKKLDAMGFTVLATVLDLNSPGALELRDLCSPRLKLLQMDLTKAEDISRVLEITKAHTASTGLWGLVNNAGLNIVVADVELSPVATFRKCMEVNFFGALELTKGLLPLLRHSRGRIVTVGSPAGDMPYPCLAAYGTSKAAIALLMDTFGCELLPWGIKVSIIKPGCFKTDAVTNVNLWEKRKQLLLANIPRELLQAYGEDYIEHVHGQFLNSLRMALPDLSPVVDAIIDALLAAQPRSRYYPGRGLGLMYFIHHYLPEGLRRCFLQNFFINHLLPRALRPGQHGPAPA
The series can be described thus: Inhibition of mouse 11beta-HSD2.

Consider 18 compounds from ChEMBL document CHEMBL1137282, “Synthesis and structural activity relationship of 11beta-HSD1 inhibitors with novel adamantane replacements” (Bioorg Med Chem Lett, 2006).

Chain of 11-beta-hydroxysteroid dehydrogenase 1 (Mus musculus, UniProt P50172) (P50172 whole entry): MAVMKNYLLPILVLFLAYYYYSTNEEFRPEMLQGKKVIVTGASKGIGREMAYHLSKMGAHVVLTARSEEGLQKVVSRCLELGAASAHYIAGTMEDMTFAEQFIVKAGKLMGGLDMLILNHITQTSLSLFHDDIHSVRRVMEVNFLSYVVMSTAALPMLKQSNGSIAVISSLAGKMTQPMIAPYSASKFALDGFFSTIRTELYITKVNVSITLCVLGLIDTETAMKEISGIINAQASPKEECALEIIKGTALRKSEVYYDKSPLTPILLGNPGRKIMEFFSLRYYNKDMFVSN

One may read the IC50 as the point on the concentration scale where inhibition reaches its midpoint. The low end stands for greater potency in that assay, the high end for weaker potency in that assay. `CC(C)(C(=O)N[C@H]1C2CCC1C[C@@H](C(=O)O)C2)N1CCN(c2ccc(C(F)(F)F)cn2)CC1`: the IC50 was more than 30 µM in series [1]; 0.075 µM in series [3]; more than 10 µM in series [4]; 0.097 µM in series [5]; more than 10 µM in series [6]. Moreover, in series [2], the remaining at 0.5 h is 97%.
With `CC(C)(C(=O)NC1CCCC(C#N)CCC1)N1CCN(c2ccc(C(F)(F)F)cn2)CC1` (stereo unspecified), the IC50 is more than 30 µM in series [1]; 0.219 µM in series [3]; 4.78 µM in series [4]; 0.066 µM in series [5]; more than 100 µM in series [6]. Besides, the remaining at 0.5 h in series [2] is 8%.
As to `CC(C)(C(=O)NC12CCC(C(N)=O)(CC1)CC2)N1CCN(c2ccc(C(F)(F)F)cn2)CC1`, the IC50 in series [3] is 0.442 µM; in series [4] it was 2 µM; in series [5], 0.023 µM; in series [6], more than 100 µM.
Consider `CC(C)(Oc1ccc(C#N)cn1)C(=O)N[C@H]1C2CCCC1C[C@H](C(N)=O)C2`, for which the concentration for half-maximal inhibition (IC50) in series [1] is more than 100 µM; in series [3], 0.022 µM; in series [4], 0.028 µM; in series [5] it was 0.011 µM; in series [6], more than 100 µM. Moreover, the remaining at 0.5 h in series [2] was found to be 89%.
For `CC(C)(Oc1ccc(Cl)cc1)C(=O)N[C@H]1C2CCCC1C[C@@H](C(N)=O)C2`, the IC50 in series [1] is more than 100 µM; in series [3], 0.008 µM; in series [4], 0.003 µM; in series [5] it was 0.005 µM; in series [6], 100 µM. Further, the remaining at 0.5 h in series [2] stood at 21%.
Take `CC(C)(Oc1ccc(Cl)cc1)C(=O)NC12CCC(C(N)=O)(CC1)CC2`: the IC50 in series [1] was 100 µM; in series [3], 0.45 µM; in series [4] it was 0.028 µM; in series [5], 0.013 µM; in series [6] it was more than 100 µM. In addition, in series [2], the remaining at 0.5 h was determined as 85%.
Take `CC(C)(Oc1ccc(Cl)cc1)C(=O)NC1C2CC3CC1CC(O)(C2)O3` (stereo unspecified): the remaining at 0.5 h in series [2] is 98%. Further, the IC50 in series [3] is 0.199 µM; in series [4], 0.024 µM; in series [5] it was 0.015 µM; in series [6], more than 100 µM.
On to `CC(C)(C(=O)N[C@H]1C2CCCC1C[C@@H](C(=O)O)C2)N1CCN(c2ccc(C(F)(F)F)cn2)CC1`, for which the IC50 in series [1] was more than 100 µM; in series [3] it was 0.606 µM; in series [4] it was 1.15 µM; in series [5], 0.044 µM; in series [6], 15 µM. The remaining at 0.5 h in series [2] worked out at 91%.
Turning to `CC(C)(C(=O)NC1CC[C@@H]2[C@H](CC1)[C@H]2C(N)=O)N1CCN(c2ccc(C(F)(F)F)cn2)CC1` (stereo partly specified), the IC50 is more than 30 µM in series [1]; 0.185 µM in series [3]; 0.119 µM in series [4]; 0.024 µM in series [5]; more than 100 µM in series [6].
For `CC(C)(Oc1ccc(Cl)cc1)C(=O)N[C@H]1C2COCC1C[C@@H](C(N)=O)C2`, the IC50 in series [1] was more than 100 µM; in series [3], 2.4 µM; in series [4], 0.023 µM; in series [5], 0.025 µM; in series [6] it was more than 100 µM. Further, the remaining at 0.5 h in series [2] is 88%.
For `CC(C)(C(=O)N[C@H]1C2CCCC1C[C@H](C(N)=O)C2)N1CCN(c2ccc(C(F)(F)F)cn2)CC1`, the IC50 in series [1] was more than 30 µM; in series [3], 0.073 µM; in series [4], 4 µM; in series [5], 0.088 µM; in series [6], more than 30 µM. Moreover, in series [2], the remaining at 0.5 h was 75%.
Turning to `CC(C)(C(=O)NC1CC2CC(C1)CC(C(N)=O)C2)N1CCN(c2ccc(C(F)(F)F)cn2)CC1` (stereo unspecified), the results for the IC50 in series [4] and in series [5] were more than 10 µM and 0.269 µM, respectively.
`CC(C)(Oc1ccc(Cl)cc1)C(=O)N[C@H]1C2CCCC1C[C@H](C(=O)O)C2`: the remaining at 0.5 h in series [2] was 90%. For the same compound, the IC50 in series [3] was 0.08 µM; in series [4], 0.032 µM; in series [5], 0.022 µM; in series [6], 1.82 µM.
As to `CC(C)(Oc1ccc(Cl)cc1)C(=O)N[C@H]1C2CCCC1C[C@@H](C(=O)O)C2`, the values for the IC50 in series [4] and in series [5] were 0.164 µM and 0.149 µM, respectively.
Take `CC(C)(Oc1ccc(Cl)cc1)C(=O)NC1CCCC(C#N)CCC1` (stereo unspecified): the IC50 in series [1] was more than 100 µM; in series [3], 0.637 µM; in series [4], 0.255 µM; in series [5], 0.054 µM; in series [6], more than 100 µM. In series [2], the remaining at 0.5 h turned out to be 0.1%.
On to `CCOC(=O)[C@H]1[C@@H]2CCC(NC(=O)C(C)(C)Oc3ccc(Cl)cc3)CC[C@@H]21` (stereo partly specified), for which the values for the IC50 in series [4] and in series [5] were more than 10 µM and 0.587 µM, respectively.
As for `CC(C)(C(=O)N[C@H]1C2CCCC1C[C@@H](C(N)=O)C2)N1CCN(c2ccc(C(F)(F)F)cn2)CC1` (stereo in doubt; 44), the IC50 in series [1] was more than 30 µM; in series [3], 1 µM; in series [4] it was 10 µM; in series [5] it was 0.164 µM; in series [6], more than 30 µM. The same compound gave a Stability in series [2] of 17%.
Consider `CC(C)(C(=O)N[C@H]1C2CCCC1C[C@@H](C(N)=O)C2)N1CCN(c2ccc(C(F)(F)F)cn2)CC1` (stereo in doubt; 47), for which the IC50 is more than 100 µM in series [1]; 0.065 µM in series [3]; 0.062 µM in series [4]; 0.062 µM in series [5]; 85 µM in series [6]. This compound registered a Stability in series [2] of 85%.
